Laboratory results taken from ChEMBL document CHEMBL3425495, “Perturbation of the c-Myc-Max protein-protein interaction via synthetic α-helix mimetics” (J Med Chem, 2015).
The source made the active and inactive calls. No cut-off for these calls is given here.

Experiments:
[1] = Cell cycle arrest in human HL60 cells assessed as accumulation at G0/G1 phase at 20 uM after 24 hrs by propidium iodide staining-based flow cytometric analysis (reference value: 39%); assay type: functional; settings: HL-60
[2] = Cell cycle arrest in human HL60 cells assessed as accumulation at S phase at 20 uM after 24 hrs by propidium iodide staining-based flow cytometric analysis (reference value: 49%); assay type: functional; settings: HL-60
[3] = Cell cycle arrest in human HL60 cells assessed as accumulation at G2/M phase at 20 uM after 24 hrs by propidium iodide staining-based flow cytometric analysis (reference value: 11.2%); assay type: functional; settings: HL-60
[4] = Cell cycle arrest in human HL60 cells assessed as accumulation at G0/G1 phase at 40 uM after 24 hrs by propidium iodide staining-based flow cytometric analysis (reference value: 39%); assay type: functional; settings: HL-60
[5] = Cell cycle arrest in human HL60 cells assessed as accumulation at S phase at 40 uM after 24 hrs by propidium iodide staining-based flow cytometric analysis (reference value: 49%); assay type: functional; settings: HL-60
[6] = Cell cycle arrest in human HL60 cells assessed as accumulation at G2/M phase at 40 uM after 24 hrs by propidium iodide staining-based flow cytometric analysis (reference value: 11.2%); assay type: functional; settings: HL-60
[7] = molecular target: T1, c-Myc/Max (Homo sapiens, UniProt P01106+P61244); experiment: Induction of dissociation of […]-Max in human HL60 cells at 40 to 72 uM after 6 hrs by Co-immunoprecipitation (Co-IP) assay; assay type: cell-based; settings: HL-60
In short: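 About 5×10⁶ HL60 cells exposed 6 h to compound or DMSO; lysed in IP buffer; 300 µg cleared lysate immunoprecipitated overnight at 4 °C with anti-Max (1:200) and protein G-Sepharose; 10% SDS-PAGE, immunoblot with anti-c-Myc 9E10 (1:1000); input lysate kept for comparison.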

[8] = molecular target: T1, c-Myc/Max; experiment: Disruption of human recombinant c-Myc-Max(S)/DNA (unknown origin) binding assessed as complex level at 100 uM by electrophoretic mobility shift assay relative to control; assay type: protein-complex assay
In short: (§1)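 Recombinant c-Myc 353–437 bHLH-ZIP with full-length Max(S), or Max(L) alone, from E. coli (His₆ removed by TEV), each 30 nM, with 30 nM HEX-labelled double-stranded oligonucleotide bearing a c-Myc site; buffer 1× PBS pH 7.3, 1 mM EDTA, 0.1% NP40, 5% glycerol, 1 mM DTT, 400 µg/mL BSA; complex level relative to DMSO control; three independent EMSAs.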

[9] = molecular target: T1, c-Myc/Max; experiment: Disruption of human recombinant c-Myc-Max/DNA (unknown origin) binding assessed as complex level by electrophoretic mobility shift assay relative to control; assay type: protein-complex assay; in short: as §1
[10] = Antiproliferative activity against c-Myc-overexpressing human HL60 cells after 3 days by MTT assay; assay type: functional, cell-based; settings: HL-60, 72 h
In short: (§2)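 Cells at >90% viability seeded at 2×10³ cells/well in fresh growth medium with 10-point serial dilutions of compound; 3-day incubation; viability by MTT, relative to untreated cells; each point in at least triplicate; IC50 from dose–response. HO15.19-wt-Myc are myc−/− rat fibroblasts with c-Myc restored by stable retroviral transduction.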

[11] = tested on: Daudi; experiment: Antiproliferative activity against c-Myc-overexpressing human Daudi cells after 3 days by MTT assay; assay type: functional, cell-based; settings: 72 h; in short: as §2

T1 sequence (P01106 whole entry): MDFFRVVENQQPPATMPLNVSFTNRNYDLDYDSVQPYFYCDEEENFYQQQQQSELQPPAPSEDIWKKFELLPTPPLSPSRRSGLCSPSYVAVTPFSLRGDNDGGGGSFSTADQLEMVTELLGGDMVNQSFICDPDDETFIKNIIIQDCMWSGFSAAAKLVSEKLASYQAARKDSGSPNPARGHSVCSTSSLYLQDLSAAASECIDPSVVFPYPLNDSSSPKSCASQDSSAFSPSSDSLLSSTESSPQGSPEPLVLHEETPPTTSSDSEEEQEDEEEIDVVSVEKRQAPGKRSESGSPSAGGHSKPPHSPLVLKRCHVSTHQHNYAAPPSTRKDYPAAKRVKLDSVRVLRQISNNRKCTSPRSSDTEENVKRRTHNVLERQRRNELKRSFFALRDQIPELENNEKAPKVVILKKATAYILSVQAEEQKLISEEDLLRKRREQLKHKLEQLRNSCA
T1 sequence (P61244 whole entry): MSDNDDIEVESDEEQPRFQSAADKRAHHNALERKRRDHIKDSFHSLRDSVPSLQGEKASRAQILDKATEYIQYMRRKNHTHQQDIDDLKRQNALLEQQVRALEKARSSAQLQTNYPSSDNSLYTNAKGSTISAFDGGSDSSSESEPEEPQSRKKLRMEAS

Activity [8] [%] | SMILES | other results
 | CCc1ccc(/C=C2\SC(=S)NC2=O)cc1 | Activity [1]: 48%; Activity [2]: 42%; Activity [3]: 10%; Activity [4]: 59.3%; Activity [5]: 35%; Activity [6]: 5.6%; Activity [7]: inactive
0 | CCOC(=O)C(=O)Nc1ccc(C(=O)Nc2ccc(C(=O)O)cc2OCC(C)C)cc1OCC(C)C | IC50 [9]: 5.6 µM; IC50 [10]: > 50 µM; IC50 [11]: > 50 µM
99 | CC(C)COc1cc(C(=O)Nc2ccc(C(=O)O)cc2OCC(C)C)ccc1NC(=O)C(=O)O | 
105 | CC(C)COc1cc(C(=O)Nc2ccc(C(=O)O)cc2OCC(C)C)ccc1N | 
116 | CC(C)COc1cc(C(=O)Nc2ccc(C(=O)O)cc2OCc2ccccn2)ccc1[N+](=O)[O-] | 
96 | CC(C)COc1cc(NC(=O)c2ccc([N+](=O)[O-])cc2OCC(C)C)ccc1C(=O)O | 
100 | COC(=O)c1ccc(NC(=O)c2ccc([N+](=O)[O-])c(OC3Cc4ccccc4C3)c2)c(OC2Cc3ccccc3C2)c1 | 
109 | COC(=O)c1ccc(NC(=O)c2ccc([N+](=O)[O-])c(OCc3cccc4ccccc34)c2)c(OCC(C)C)c1 | 
97 | CC(C)COc1cccc(C(=O)Nc2ccc(C(=O)O)cc2OCC(C)C)c1 | 
0 | CC(C)COc1cc(C(=O)O)ccc1NC(=O)c1ccc([N+](=O)[O-])c(OCC(C)C)n1 | IC50 [9]: 43.8 µM; IC50 [10]: 21.5 µM; IC50 [11]: 11.2 µM
112 | COC(=O)c1ccc(NC(=O)c2ccc([N+](=O)[O-])c(OCc3ccccc3)c2)c(OC2Cc3ccccc3C2)c1 | 
112 | COC(=O)c1ccc(NC(=O)c2ccc([N+](=O)[O-])c(OCC(C)C)c2)c(OCC(C)C)c1 | 
87 | CC(C)COc1cc(C(=O)O)ccc1NC(=O)c1ccc(N)c(OC2Cc3ccccc3C2)c1 | 
85 | COC(=O)c1ccc(NC(=O)c2ccc([N+](=O)[O-])c(OCc3ccccc3)c2)c(OCc2ccccc2)c1 | 
75 | CC(C)COc1cc(C(=O)Nc2ccc(C(=O)O)cc2OCc2cccnc2)ccc1[N+](=O)[O-] | 
75 | COC(=O)c1ccc(NC(=O)c2ccc([N+](=O)[O-])c(OCc3ccccc3)c2)c(OCC(C)C)c1 | 
109 | COC(=O)c1ccc(NC(=O)c2ccc([N+](=O)[O-])c(OC(C)C)c2)c(OC2Cc3ccccc3C2)c1 | 
104 | CC(C)COc1cc(C(=O)Nc2ccc(C(=O)O)cc2OCc2ccccc2)ccc1[N+](=O)[O-] | 
73 | COC(=O)c1ccc(NC(=O)c2ccc([N+](=O)[O-])c(OC(C)C)c2)c(OCc2ccccc2)c1 | 
79 | CC(C)COc1nc(C(=O)Nc2ccc(C(=O)O)nc2OCC(C)C)ccc1N | 
94 | COc1cc(C(=O)O)ccc1NC(=O)c1ccc([N+](=O)[O-])c(OC)c1 | 

Activity [8] [%] | SMILES | other results
99 | CC(C)COc1cc(C(=O)N(CC(=O)O)CC(=O)O)ccc1NC(=O)c1ccc([N+](=O)[O-])c(OCC(C)C)c1 | 
47 | CC(C)Oc1cc(C(=O)O)ccc1NC(=O)c1ccc([N+](=O)[O-])c(OC(C)C)c1 | 
81 | CC(C)COc1cc(C(=O)Nc2ccc(C(=O)O)cc2)ccc1[N+](=O)[O-] | 
80 | CC(C)COc1cc(NC(=O)c2ccc([N+](=O)[O-])c(OCC(C)C)c2)ccc1C(=O)O | 
65 | CC(C)COc1cc(C(=O)O)ccc1NC(=O)c1ccc([N+](=O)[O-])c(OC2Cc3ccccc3C2)c1 | 
90 | COC(=O)c1ccc(NC(=O)c2ccc([N+](=O)[O-])c(OC3Cc4ccccc4C3)c2)c(OCC(C)C)c1 | 
87 | O=C(O)c1ccc(NC(=O)c2ccc([N+](=O)[O-])cc2)cc1 | 
117 | COC(=O)c1ccc(NC(=O)c2ccc([N+](=O)[O-])c(OCc3cccc4ccccc34)c2)c(OC2Cc3ccccc3C2)c1 | 
70 | COC(=O)c1ccc(NC(=O)c2ccc([N+](=O)[O-])c(OC(C)C)c2)c(OCC(C)C)c1 | 
87 | CC(C)COc1cc(C(=O)Nc2ccc(C(=O)O)cc2OCc2ccncc2)ccc1[N+](=O)[O-] | 
89 | CC(C)COc1cc(C(=O)Nc2ccc(C(=O)O)cc2OCC(C)C)ccc1NC(=O)COCC(=O)O | 
90 | CC(C)COc1cc(C(=O)O)ccc1NC(=O)c1ccc([N+](=O)[O-])cc1 | 
88 | COC(=O)c1ccc(NC(=O)c2ccc([N+](=O)[O-])c(OCc3cccc4ccccc34)c2)c(OCc2ccccc2)c1 | 
0 | CC(C)COc1nc(C(=O)O)ccc1NC(=O)c1ccc([N+](=O)[O-])c(OCC(C)C)n1 | IC50 [9]: 23.8 µM; IC50 [10]: 30.3 µM; IC50 [11]: 11.1 µM
 | CC(C)COc1cc(C(=O)O)ccc1NC(=O)c1ccc([N+](=O)[O-])c(OCc2ccccc2)c1 | IC50 [9]: 43 µM; IC50 [11]: 25.6 µM
78 | COC(=O)c1ccc(NC(=O)c2ccc([N+](=O)[O-])c(OC3Cc4ccccc4C3)c2)c(OCc2ccccc2)c1 | 
120 | CC(C)COc1cc(C(=O)O)ccc1NC(=O)c1ccc([N+](=O)[O-])cc1OCC(C)C | 
100 | CC(C)COc1cc(C(=O)O)ccc1NC(=O)c1ccc([N+](=O)[O-])c(OCc2ccccn2)c1 | 
0 | CC(C)COc1cc(C(=O)O)ccc1NC(=O)c1ccc([N+](=O)[O-])c(OCC(C)C)c1 | IC50 [9]: 20.2 µM; IC50 [10]: 39.9 µM; IC50 [11]: 22.9 µM
107 | CC(C)COc1cc(C(=O)NCC(=O)O)ccc1NC(=O)c1ccc([N+](=O)[O-])c(OCC(C)C)c1 | 
